Test results published in ChEMBL document CHEMBL3588823, “Design, synthesis and biological evaluation of novel 5-oxo-2-thioxoimidazolidine derivatives as potent androgen receptor antagonists” (Eur J Med Chem, 2015).

Assays:
LNCaP = assay: Antiproliferative activity against human LNCAP cells after 3 days; format: functional, cell-based
Outline: (§1)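 LNCaP cells seeded at 10,000 per well in RPMI 1640 with 10% charcoal-stripped serum and 1% AAS, then held 3 days at 37 °C. Medium was then replaced with serial compound dilutions, either without DHT (agonism mode) or with DHT (antagonism mode).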

Androgen receptor [1] = molecular target: T1, Androgen receptor (Homo sapiens, UniProt P10275); assay: Antagonist activity at androgen receptor (unknown origin)
T1 sequence (P10275 whole entry): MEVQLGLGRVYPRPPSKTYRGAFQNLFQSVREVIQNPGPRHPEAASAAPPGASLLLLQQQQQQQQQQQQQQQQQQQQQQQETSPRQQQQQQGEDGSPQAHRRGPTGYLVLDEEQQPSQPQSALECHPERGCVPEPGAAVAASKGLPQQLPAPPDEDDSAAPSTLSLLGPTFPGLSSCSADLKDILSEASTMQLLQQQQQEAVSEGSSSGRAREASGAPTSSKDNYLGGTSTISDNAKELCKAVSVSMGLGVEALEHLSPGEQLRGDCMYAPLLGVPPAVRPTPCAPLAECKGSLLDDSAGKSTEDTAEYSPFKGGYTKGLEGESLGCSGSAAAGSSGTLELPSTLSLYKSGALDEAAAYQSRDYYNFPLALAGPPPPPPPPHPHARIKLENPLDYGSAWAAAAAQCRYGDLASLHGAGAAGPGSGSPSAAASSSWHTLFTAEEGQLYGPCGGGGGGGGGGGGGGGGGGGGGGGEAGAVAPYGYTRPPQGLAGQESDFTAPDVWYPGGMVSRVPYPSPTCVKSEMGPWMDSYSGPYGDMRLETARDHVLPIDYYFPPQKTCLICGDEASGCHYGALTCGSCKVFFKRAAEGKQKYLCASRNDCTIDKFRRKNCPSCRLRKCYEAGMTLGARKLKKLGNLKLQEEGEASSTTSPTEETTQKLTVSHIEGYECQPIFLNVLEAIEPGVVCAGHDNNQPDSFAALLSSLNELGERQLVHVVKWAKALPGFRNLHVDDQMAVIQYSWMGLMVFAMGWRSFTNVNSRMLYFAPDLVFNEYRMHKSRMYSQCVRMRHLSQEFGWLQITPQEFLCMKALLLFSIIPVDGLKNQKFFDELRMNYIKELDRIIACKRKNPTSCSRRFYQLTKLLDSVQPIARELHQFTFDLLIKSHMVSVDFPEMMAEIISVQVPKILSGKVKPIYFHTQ

[2] = (§2) Half life in rat at 5 mg/kg, po; format: ADME, organism-based; details: in vivo
Outline: (§3)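 Rats (n = 3) were given a single 5 mg/kg oral dose in 0.5% HPMC. Blood was taken into EDTA tubes at 15 and 30 min and 1, 2, 4, 8 and 24 h. Plasma was obtained by centrifugation and proteins were precipitated with acetonitrile. Bioavailability was calculated against a 1 mg/kg iv dose.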

[3] = (§4) Half life in rat at 1 mg/kg, iv; format: ADME, organism-based; details: in vivo
Outline: (§5)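 Rats (n = 3) were given a single 1 mg/kg iv dose in 20% hydroxypropyl-β-cyclodextrin. Blood was taken into EDTA tubes at 5, 15 and 30 min and 1, 2, 4, 8 and 24 h. Plasma was obtained by centrifugation and proteins were precipitated with acetonitrile before analysis.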

[4] = (§6) Tmax in rat at 5 mg/kg, po; format: ADME, organism-based; details: in vivo; outline: as §3
[5] = Tmax in rat at 1 mg/kg, iv; format: ADME, organism-based; details: in vivo; outline: as §5
[6] = (§7) Cmax in rat at 5 mg/kg, po; format: ADME, organism-based; design: dose 5 mg/kg, route oral; details: in vivo; outline: as §3
[7] = (§8) Cmax in rat at 1 mg/kg, iv; format: ADME, organism-based; design: dose 1 mg/kg, route intravenous; details: in vivo; outline: as §5
[8] = AUC (0 to time) in rat at 5 mg/kg, po; format: ADME, organism-based; details: in vivo
Outline: (§9)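 Rats (n = 3) received a single 5 mg/kg oral dose in 0.5% HPMC. EDTA blood samples were taken at 15 and 30 min and at 1, 2, 4, 8 and 24 h. Plasma was obtained by centrifugation, mixed with acetonitrile:H2O (1:1 v/v) and precipitated with acetonitrile.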

[9] = AUC (0 to time) in rat at 1 mg/kg, iv; format: ADME, organism-based; details: in vivo
Outline: (§10)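 Rats (n = 3) given a single 1 mg/kg iv dose in 20% HP-b-CD. Blood was drawn into EDTA tubes at 5, 15 and 30 min and at 1, 2, 4, 8 and 24 h. Plasma was separated by centrifugation, mixed with acetonitrile:H2O (1:1 v/v) and protein-precipitated with acetonitrile.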

[10] = (§11) AUC (0 to infinity) in rat at 5 mg/kg, po; format: ADME, organism-based; design: dose 5 mg/kg, route oral, time infinity; details: in vivo; outline: as §9
[11] = AUC (0 to infinity) in rat at 1 mg/kg, iv; format: ADME, organism-based; design: dose 1 mg/kg, route intravenous, time infinity; details: in vivo; outline: as §10
Rattus norvegicus [12] = assay: Volume of distribution in rat at 5 mg/kg, po; format: ADME, organism-based; details: in vivo; outline: as §3
[13] = Volume of distribution in rat at 1 mg/kg, iv; format: ADME, organism-based; details: in vivo; outline: as §5
[14] = Clearance in rat at 5 mg/kg, po; format: ADME, organism-based; details: in vivo; outline: as §3
[15] = (§12) Clearance in rat at 1 mg/kg, iv; format: ADME, organism-based; details: in vivo; outline: as §5
[16] = MRT (last) in rat at 5 mg/kg, po; format: ADME, organism-based; details: in vivo; outline: as §3
[17] = MRT (last) in rat at 1 mg/kg, iv; format: ADME, organism-based; details: in vivo; outline: as §5
[18] = MRT (INF) in rat at 5 mg/kg, po; format: ADME, organism-based; details: in vivo; outline: as §3
[19] = (§13) MRT (INF) in rat at 1 mg/kg, iv; format: ADME, organism-based; details: in vivo; outline: as §5
[20] = Oral bioavailability in rat at 5 mg/kg; format: ADME, organism-based; details: in vivo; outline: as §3
Rattus norvegicus [21] = assay: as §12; format: ADME, organism-based; details: in vivo; outline: as §5
Rattus norvegicus [22] = assay: as §13; format: ADME, organism-based; details: in vivo; outline: as §5
Rattus norvegicus [23] = assay: Volume of distribution at steady state in rat at 5 mg/kg, po; format: ADME, organism-based; details: in vivo; outline: as §3
Rattus norvegicus [24] = assay: Volume of distribution at steady state in rat at 1 mg/kg, iv; format: ADME, organism-based; details: in vivo; outline: as §5
Androgen receptor [25] = molecular target: T1, Androgen receptor; assay: Partial agonist activity at androgen receptor (unknown origin); outline: as §1
Rattus norvegicus [26] = assay: as §2; format: ADME, organism-based; details: in vivo; outline: as §3
Rattus norvegicus [27] = assay: as §4; format: ADME, organism-based; details: in vivo; outline: as §5
Rattus norvegicus [28] = assay: as §6; format: ADME, organism-based; details: in vivo; outline: as §3
Rattus norvegicus [29] = assay: as §7; format: ADME, organism-based; design: dose 5 mg/kg, route oral; details: in vivo; outline: as §3
Rattus norvegicus [30] = assay: as §8; format: ADME, organism-based; design: dose 1 mg/kg, route intravenous; details: in vivo; outline: as §5
Rattus norvegicus [31] = assay: as §11; format: ADME, organism-based; design: dose 5 mg/kg, route oral, time infinity; details: in vivo; outline: as §9
[32] = Homo sapiens, LNCaP, 72 h, read-out: IC50

SMILES: CCOC(=O)CC1(C)C(=O)N(c2ccc(C#N)c(C(F)(F)F)c2)C(=S)N1c1ccc(C(=O)NC)c(F)c1 (racemic)
- IC50 (LNCaP; [32]): 1380 nM
- Ki (Androgen receptor [1]): 236 nM

SMILES: CNC(=O)c1ccc(N2C(=S)N(c3ccc(C#N)c(C(F)(F)F)c3)C(=O)[C@@]2(C)COC)cc1F
- IC50 (LNCaP; [32]): 185 nM
- Ki (Androgen receptor [1]): 40.6 nM

SMILES: CNC(=O)c1ccc(N2CC(=O)N(c3ccc(C#N)c(C(F)(F)F)c3)C2=S)cc1F
- IC50 (LNCaP; [32]): > 10000 nM

SMILES: N#Cc1ccc(N2C(=O)[C@]3(CCOC3)N(c3ccc(C(=O)O)c(F)c3)C2=S)cc1C(F)(F)F
- IC50 (LNCaP; lncap): Not Active
- Ki (Androgen receptor [1]): Not Active
- half-life [2]: 4 h
- half-life [3]: 3.3 h
- Tmax [4]: 0.42 h
- Tmax [5]: 4.98 min
- Cmax [6]: 231 ng/mL
- Cmax [7]: 1180 ng/mL
- AUC [8]: 716 ng·h/mL
- AUC [9]: 497 ng·h/mL
- AUC(0-inf) [10]: 743 ng·h/mL
- AUC(0-inf) [11]: 509 ng·h/mL
- Vd (Rattus norvegicus [12]): 38.4 L/kg
- Vd [13]: 8 L/kg
- CL/F [14]: 117 mL/min/kg
- clearance [15]: 33.3 mL/min/kg
- MRT last [16]: 3.5 h
- MRT last [17]: 0.5 h
- MRT inf [18]: 4.2 h
- MRT inf [19]: 0.8 h
- bioavailability [20]: 29%

SMILES: CNC(=O)c1ccc(N2C(=S)N(c3ccc(C#N)c(C(F)(F)F)c3)C(=O)[C@]2(C)COC)cc1F
- IC50 (LNCaP; [32]): 3170 nM
- Ki (Androgen receptor [1]): 798 nM

SMILES: COC(=O)c1ccc(N2C(=S)N(c3ccc(C#N)c(C(F)(F)F)c3)C(=O)[C@]23CCOC3)cc1F
- IC50 (LNCaP; [32]): 59 nM
- Ki (Androgen receptor [1]): 11.9 nM
- half-life [2]: 4.3 h
- half-life [3]: 17.1 h
- Tmax [4]: 1.67 h
- Tmax [5]: 4.98 min
- Cmax [6]: 104 ng/mL
- Cmax [7]: 518 ng/mL
- AUC [8]: 570 ng·h/mL
- AUC [9]: 599 ng·h/mL
- AUC(0-inf) [10]: 576 ng·h/mL
- AUC(0-inf) [11]: 712 ng·h/mL
- Vd (Rattus norvegicus [12]): 53 L/kg
- Vd [13]: 46 L/kg
- CL/F [14]: 147 mL/min/kg
- CL (Rattus norvegicus [21]): 28.3 mL/min/kg
- MRT last [16]: 4.6 h
- MRT last [17]: 4.3 h
- MRT inf [18]: 5 h
- MRT (Rattus norvegicus [22]): 12.8 h
- Vdss (Rattus norvegicus [23]): 2 L/kg
- Vdss (Rattus norvegicus [24]): 1.6 L/kg
- bioavailability [20]: 19%

SMILES: CNC(=O)c1ccc(N2C(=S)N(c3ccc(C#N)c(C(F)(F)F)c3)C(=O)C2(C)CO)cc1F (stereo not given)
- IC50 (LNCaP; [32]): 212 nM
- Ki (Androgen receptor [25]): 43.3 nM

SMILES: CNC(=O)c1ccc(N2C(=S)N(c3ccc(C#N)c(C(F)(F)F)c3)C(=O)C2C)cc1F (racemic)
- IC50 (LNCaP; [32]): 944 nM
- Ki (Androgen receptor [25]): 257 nM

SMILES: CNC(=O)c1ccc(N2C(=S)N(c3ccc(C#N)c(C(F)(F)F)c3)C(=O)C23CCOCC3)cc1F
- IC50 (LNCaP; [32]): 540 nM
- Ki (Androgen receptor [1]): 126 nM

SMILES: CNC(=O)c1ccc(N2C(=S)N(c3ccc(C#N)c(C(F)(F)F)c3)C(=O)C2(C)COC)cc1F (racemic)
- IC50 (LNCaP; [32]): 344 nM
- Ki (Androgen receptor [1]): 68 nM

SMILES: CNC(=O)c1ccc(N2C(=S)N(c3ccc(C#N)c(C(F)(F)F)c3)C(=O)[C@@]23CCOC3)cc1F
- IC50 (LNCaP; [32]): 2000 nM
- Ki (Androgen receptor [1]): 215 nM

SMILES: CNC(=O)c1ccc(N2C(=S)N(c3ccc(C#N)c(C(F)(F)F)c3)C(=O)[C@]23CCOC3)cc1F
- IC50 (LNCaP; [32]): 79.2 nM
- Ki (Androgen receptor [1]): 18.4 nM
- t1/2 (Rattus norvegicus [26]): 5.2 h
- t1/2 (Rattus norvegicus [27]): 4.1 h
- Tmax (Rattus norvegicus [28]): 2 h
- Tmax [5]: 4.98 min
- Cmax (Rattus norvegicus [29]): 1062 ng/mL
- Cmax (Rattus norvegicus [30]): 531 ng/mL
- AUC [8]: 13000 ng·h/mL
- AUC [9]: 2570 ng·h/mL
- AUC (Rattus norvegicus [31]): 13105 ng·h/mL
- AUC(0-inf) [11]: 2620 ng·h/mL
- Vd [13]: 2.3 L/kg
- clearance [15]: 6.67 mL/min/kg
- MRT last [16]: 6.9 h
- MRT last [17]: 4.8 h
- MRT inf [18]: 7.2 h
- MRT (Rattus norvegicus [22]): 5.3 h
- bioavailability [20]: 100%
